Here are results for four molecules from ChEMBL document CHEMBL1141607, “Design, synthesis, and in vitro photodynamic activities of benzochloroporphyrin derivatives as tumor photosensitizers” (Bioorg Med Chem Lett, 2008).

In assay [1] the test system is Bel-7402. Description: Cytotoxicity against human BEL-7402 cells assessed as photo-induced growth inhibition upto 2.5 ug/mL after 24 hrs in dark by MTT assay. More on the design: scale not given: the % may be the effect or the level left. The assay is classed as functional. In a few lines:
(§1)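 Human hepatoma BEL-7402 cells were incubated with compound (0.03125–2.5 µg/mL) in the dark for 24 h at 37 °C. Cells in the light arm were then irradiated with a 670 nm laser at 10 J/cm² (56 mW/cm² for 3 min); dark-arm cells were not irradiated. Cells were then incubated for 24 h at 37 °C and survival was read by MTT in triplicate. IC50 was reported with 95% confidence limits.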
Background: Formazan colour is commonly taken as a measure of viable cells.

Assay [2] deals with Bel-7402. Nature of the assay: Induction of apoptosis in human BEL-7402 cells […] by methyl green-pyronin staining method. The assay is classed as functional, cell-based.
Assay [3] deals with Bel-7402. Nature of the assay: Cytotoxicity against human BEL-7402 cells assessed as photo-induced growth inhibition after 24 hrs in dark by MTT assay. The assay is classed as functional, cell-based. The following applies: Bel-7402, 24 h. The method in brief: as §1

Values after ≈ are worked out from the molar mass of the structure shown. Active and inactive are the calls of the source. The calls are words filed in the database; no cut-off is given here. A value given as a limit tells only on which side of the number the result lay.

What is called IC50 is the concentration that gives 50% inhibition. In the case of `CCC1=C(C)c2cc3[nH]c(cc4nc(c5c6[nH]c(cc1n2)c(C)c6C(=O)C5C(=O)OC)C(CCC(=O)OC)=C4C)[C@@]1(C)C3=CC=C(C(=O)OC)[C@H]1C(=O)OC` (some centres undefined), the Activity with Bel-7402 [1] was more than 92%. Besides, in the assay on Bel-7402 [2], the result was Active. Moreover, in the assay with Bel-7402 [3], the IC50 stood at 0.26 µg/mL (≈ 0.348 µM).

Consider `CCC1=C(C)c2cc3[nH]c(cc4nc(c(C)c5[nH]c(cc1n2)c(C)c5C(=O)OC)C(CCC(=O)OC)=C4C)[C@@]1(C)C3=CC=C(C(=O)OC)[C@H]1C(=O)OC`, for which the Activity with Bel-7402 [1] is reported as more than 92%. Moreover, the IC50 in the assay on Bel-7402 [3] worked out at 0.47 µg/mL (≈ 0.652 µM).

Regarding `CCC1=C(C)c2cc3[nH]c(cc4nc(c(CC(=O)OC)c5[nH]c(cc1n2)c(C)c5C(=O)OC)C(CCC(=O)OC)=C4C)[C@@]1(C)C3=CC=C(C(=O)OC)[C@H]1C(=O)OC`, the Activity in the assay on Bel-7402 [1] is reported as more than 92%. For the same molecule, the IC50 in the assay with Bel-7402 [3] stood at 1.32 µg/mL (≈ 1.69 µM).

For the molecule `CCC1=C(C)c2cc3[nH]c(cc4nc(c(C(=O)OC)c5[nH]c(cc1n2)c(C)c5C(=O)OC)C(CCC(=O)OC)=C4C)[C@@]1(C)C3=CC=C(C(=O)OC)[C@H]1C(=O)OC`, the Activity in the assay on Bel-7402 [1] is given as more than 92%. In addition, the IC50 in the assay with Bel-7402 [3] turned out to be 0.27 µg/mL (≈ 0.353 µM).
